In ChEMBL document CHEMBL3875213, “Quinolines: Microwave-assisted synthesis and their antifungal, anticancer and radical scavenger properties” (Bioorg Med Chem, 2017):
Converted amounts (≈) assume the structure as drawn. The source made the active and inactive calls. The rule behind the calls is not given here.

Tested on: not listed separately
Assay: Antifungal activity against Cryptococcus neoformans ATCC 32264 incubated for 48 hrs under dark condition by broth microdilution assay
Type: functional
Settings: not given
How it was run: (§1)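 Broth microdilution per CLSI M27-A3 in RPMI-1640. Inocula adjusted to 1-5 x 10^3 CFU/mL. Stocks in DMSO (≤1%), final 3.9-250.0 µg/mL. Incubated 48 h at 30 °C in a moist, dark chamber, read at OD 405. % inhibition computed from growth and sterility control wells, run in triplicate. MIC80/MIC50 taken from four-parameter logistic concentration-response curves; amphotericin B as positive control.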

MIC50	MIC80	SMILES	Activity
250 µg/mL (≈ 633 µM)	> 250 µg/mL	Clc1ccc(-c2cc(-c3ccccc3)c3cc(Br)ccc3n2)cc1	–
62.5 µg/mL (≈ 178 µM)	250 µg/mL (≈ 714 µM)	Brc1ccc2nc(-c3ccco3)cc(-c3ccccc3)c2c1	Dose-dependent effect
> 250 µg/mL	> 250 µg/mL	Oc1cccc(-c2cc(-c3ccccc3)c3cc(Br)ccc3n2)c1	–

Tested on: not listed separately
Assay: Antiproliferative activity against human CCD-19Lu cells after 24 hrs by MTT assay
Type: cell-based
Settings: not given
How it was run: (§2)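 Cells grown in medium with 10% foetal bovine serum and 1% L-glutamine at 37 °C, 5% CO2, seeded at 1 x 10^5 cells/well. Exposed to compound at 1.0-1,000 µg/mL for 24 h. MTT added, absorbance read at 540 nm 3 h later. IC50 obtained by non-linear regression of viability data.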

SMILES	IC50
Clc1ccc(-c2cc(-c3ccccc3)c3cc(Br)ccc3n2)cc1	528 µM
Brc1ccc2nc(-c3ccco3)cc(-c3ccccc3)c2c1	631 µM

Tested on: Candida albicans
Assay: Growth inhibition of Candida albicans ATCC 10231 at 250 ug/ml incubated for 48 hrs under dark condition by broth microdilution assay relative to amphotericin B
Type: functional
Settings: ATCC 10231, 48 h, read-out: GI
How it was run: (§3)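 Yeast broth microdilution (CLSI M27-A3), RPMI-1640, inoculum 1-5 x 10^3 CFU/mL, DMSO ≤1%, 48 h at 30 °C in a moist, dark chamber. […]. Triplicate; amphotericin B as positive control.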

SMILES	inhibition of growth at 250 µg/mL
Clc1ccc(-c2cc(-c3ccccc3)c3cc(Br)ccc3n2)cc1	50.5%
Brc1ccc2nc(-c3ccco3)cc(-c3ccccc3)c2c1	83.3%
Oc1cccc(-c2cc(-c3ccccc3)c3cc(Br)ccc3n2)c1	40.9%

Tested on: not listed separately
Assay: Antiproliferative activity against human NCI-H226 cells harboring TP53 mutant after 24 hrs by MTT assay
Type: functional, cell-based
Settings: NCI-H226, 24 h
How it was run: as §2

SMILES	IC50
Clc1ccc(-c2cc(-c3ccccc3)c3cc(Br)ccc3n2)cc1	1.58 µM
Brc1ccc2nc(-c3ccco3)cc(-c3ccccc3)c2c1	30 µM

Tested on: not listed separately
Assay: Antioxidant activity assessed as fluorescent light-induced superoxide anion scavenging activity incubated for 10 mins by nitroblue tetrazolium dye based assay
Type: functional
Settings: not given
How it was run: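 Riboflavin/light superoxide system: 50 mM phosphate pH 7.8, 13 mM L-methionine, 75 µM NBT, 100 µM EDTA, 2 µM riboflavin, compound 0-200 µg/mL. Fluorescent light for 10 min at 25 °C, dark controls, scavenging measured at 575 nm. Resveratrol as reference.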

SMILES	SC50
Clc1ccc(-c2cc(-c3ccccc3)c3cc(Br)ccc3n2)cc1	> 250 µM
Brc1ccc2nc(-c3ccco3)cc(-c3ccccc3)c2c1	> 250 µM
Oc1cccc(-c2cc(-c3ccccc3)c3cc(Br)ccc3n2)c1	121 µM

Tested on: Candida albicans
Assay: Growth inhibition of Candida albicans ATCC 10231 at 3.9 ug/ml incubated for 48 hrs under dark condition by broth microdilution assay relative to amphotericin B
Type: functional
Settings: ATCC 10231, 48 h, read-out: GI
How it was run: as §3

SMILES	inhibition of growth at 3.9 µg/mL
Clc1ccc(-c2cc(-c3ccccc3)c3cc(Br)ccc3n2)cc1	0%
Brc1ccc2nc(-c3ccco3)cc(-c3ccccc3)c2c1	1.75%

Tested on: not listed separately
Assay: Antiproliferative activity against human Hep2C cells after 24 hrs by MTT assay
Type: functional, cell-based
Settings: not given
How it was run: as §2

SMILES	IC50
Clc1ccc(-c2cc(-c3ccccc3)c3cc(Br)ccc3n2)cc1	269 µM
Brc1ccc2nc(-c3ccco3)cc(-c3ccccc3)c2c1	102 µM

Tested on: Candida albicans
Assay: Growth inhibition of Candida albicans ATCC 10231 at 7.81 ug/ml incubated for 48 hrs under dark condition by broth microdilution assay relative to amphotericin B
Type: functional
Settings: ATCC 10231, 48 h, read-out: GI
How it was run: as §3

SMILES	inhibition of growth at 7.81 µg/mL
Clc1ccc(-c2cc(-c3ccccc3)c3cc(Br)ccc3n2)cc1	0%
Brc1ccc2nc(-c3ccco3)cc(-c3ccccc3)c2c1	4.37%
Oc1cccc(-c2cc(-c3ccccc3)c3cc(Br)ccc3n2)c1	3.15%

Tested on: NCI-H226
Assay: Selectivity index, ratio of IC50 for human CCD-19Lu cells to IC50 for human NCI-H226 cells
Type: functional
Settings: not given
How it was run: (§4)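 Selectivity index equals IC50 in non-tumour CCD 19-Lu lung fibroblasts divided by IC50 in the tumour line. Both IC50s come from the 24 h MTT assay (read at 540 nm) over 1.0-1,000 µg/mL.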

SMILES	Ratio IC50
Clc1ccc(-c2cc(-c3ccccc3)c3cc(Br)ccc3n2)cc1	356
Brc1ccc2nc(-c3ccco3)cc(-c3ccccc3)c2c1	21

Tested on: Candida albicans
Assay: Growth inhibition of Candida albicans ATCC 10231 at 31.25 ug/ml incubated for 48 hrs under dark condition by broth microdilution assay relative to amphotericin B
Type: functional
Settings: ATCC 10231, 48 h, read-out: GI
How it was run: as §3

SMILES	inhibition of growth at 31.25 µg/mL
Clc1ccc(-c2cc(-c3ccccc3)c3cc(Br)ccc3n2)cc1	6.78%
Brc1ccc2nc(-c3ccco3)cc(-c3ccccc3)c2c1	13.1%
Oc1cccc(-c2cc(-c3ccccc3)c3cc(Br)ccc3n2)c1	7.61%

Tested on: not listed separately
Assay: Antiproliferative activity against human TOV21G harboring wild type TP53 cells after 24 hrs by MTT assay
Type: functional, cell-based
Settings: not given
How it was run: as §2

SMILES	IC50
Brc1ccc2nc(-c3ccco3)cc(-c3ccccc3)c2c1	877 µM

Tested on: Candida albicans
Assay: Antifungal activity against Candida albicans ATCC 10231 incubated for 48 hrs under dark condition by broth microdilution assay
Type: functional
Settings: ATCC 10231, 48 h
How it was run: as §1

MIC50	MIC80	SMILES
250 µg/mL (≈ 633 µM)	> 250 µg/mL	Clc1ccc(-c2cc(-c3ccccc3)c3cc(Br)ccc3n2)cc1
62.5 µg/mL (≈ 178 µM)	125 µg/mL (≈ 357 µM)	Brc1ccc2nc(-c3ccco3)cc(-c3ccccc3)c2c1
> 250 µg/mL	> 250 µg/mL	Oc1cccc(-c2cc(-c3ccccc3)c3cc(Br)ccc3n2)c1

Tested on: Candida albicans
Assay: Growth inhibition of Candida albicans ATCC 10231 at 125 ug/ml incubated for 48 hrs under dark condition by broth microdilution assay relative to amphotericin B
Type: functional
Settings: ATCC 10231, 48 h, read-out: GI
How it was run: as §3

SMILES	inhibition of growth at 125 µg/mL
Clc1ccc(-c2cc(-c3ccccc3)c3cc(Br)ccc3n2)cc1	24.7%
Brc1ccc2nc(-c3ccco3)cc(-c3ccccc3)c2c1	43.2%
Oc1cccc(-c2cc(-c3ccccc3)c3cc(Br)ccc3n2)c1	20.2%

Tested on: Candida albicans
Assay: Growth inhibition of Candida albicans ATCC 10231 at 15.62 ug/ml incubated for 48 hrs under dark condition by broth microdilution assay relative to amphotericin B
Type: functional
Settings: ATCC 10231, 48 h, read-out: GI
How it was run: as §3

SMILES	inhibition of growth at 15.62 µg/mL
Clc1ccc(-c2cc(-c3ccccc3)c3cc(Br)ccc3n2)cc1	6.88%
Brc1ccc2nc(-c3ccco3)cc(-c3ccccc3)c2c1	8.68%
Oc1cccc(-c2cc(-c3ccccc3)c3cc(Br)ccc3n2)c1	4.08%

Tested on: not listed separately
Assay: Antioxidant activity assessed as DPPH radical scavenging activity incubated for 30 mins under dark condition
Type: functional
Settings: not given
How it was run: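 DPPH (100 µM) in ethanolic medium, stirred 30 min in the dark, absorbance at 517 nm. Compound varied from 0 to 160 µg/mL to find the concentration scavenging 50% of radicals. Three independent experiments, each in triplicate.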

SMILES	SC50
Clc1ccc(-c2cc(-c3ccccc3)c3cc(Br)ccc3n2)cc1	180 µM
Brc1ccc2nc(-c3ccco3)cc(-c3ccccc3)c2c1	82.7 µM
Oc1cccc(-c2cc(-c3ccccc3)c3cc(Br)ccc3n2)c1	> 250 µM

Tested on: not listed separately
Assay: Antioxidant activity assessed as DPPH radical scavenging activity at 160 uM incubated for 30 mins under dark condition
Type: functional
Settings: not given
How it was run: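 Compound at 160 µM incubated with 100 µM DPPH in ethanolic medium, stirred in the dark for 30 min, read at 517 nm. Resveratrol as positive control. Three independent experiments, each in triplicate.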

SMILES	Activity
Clc1ccc(-c2cc(-c3ccccc3)c3cc(Br)ccc3n2)cc1	45 to 55%
Brc1ccc2nc(-c3ccco3)cc(-c3ccccc3)c2c1	45 to 55%

Tested on: not listed separately
Assay: Selectivity index, ratio of IC50 for human CCD-19Lu cells to IC50 for human TOV21G cells
Type: functional
Settings: not given
How it was run: as §4

SMILES	Ratio IC50
Brc1ccc2nc(-c3ccco3)cc(-c3ccccc3)c2c1	0

Tested on: not listed separately
Assay: Potency index, ratio of resveratrol SC50 to compound SC50 for fluorescent light-induced superoxide anion scavenging activity
Settings: not given

SMILES	Ratio
Oc1cccc(-c2cc(-c3ccccc3)c3cc(Br)ccc3n2)c1	2

Tested on: not listed separately
Assay: Selectivity index, ratio of IC50 for human CCD-19Lu cells to IC50 for human Hep2C cells
Type: functional
Settings: not given
How it was run: as §4

SMILES	Ratio IC50
Clc1ccc(-c2cc(-c3ccccc3)c3cc(Br)ccc3n2)cc1	1
Brc1ccc2nc(-c3ccco3)cc(-c3ccccc3)c2c1	6

Tested on: not listed separately
Assay: Antioxidant activity assessed as fluorescent light-induced superoxide anion scavenging activity at 160 uM incubated for 10 mins by nitroblue tetrazolium dye based assay
Type: functional
Settings: not given
How it was run: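 Superoxide generated photochemically in 50 mM phosphate buffer pH 7.8 with 13 mM L-methionine, 75 µM nitroblue tetrazolium, 100 µM EDTA and 2 µM riboflavin. Compound at 160 µM. 10 min at 25 °C under fluorescent light; dark controls. Read at 575 nm. Resveratrol as positive control; three independent experiments in triplicate.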

SMILES	Activity
Oc1cccc(-c2cc(-c3ccccc3)c3cc(Br)ccc3n2)c1	Active

Tested on: Candida albicans
Assay: Growth inhibition of Candida albicans ATCC 10231 at 62.5 ug/ml incubated for 48 hrs under dark condition by broth microdilution assay relative to amphotericin B
Type: functional
Settings: ATCC 10231, 48 h, read-out: GI
How it was run: as §3

SMILES	inhibition of growth at 62.5 µg/mL
Clc1ccc(-c2cc(-c3ccccc3)c3cc(Br)ccc3n2)cc1	9.38%
Brc1ccc2nc(-c3ccco3)cc(-c3ccccc3)c2c1	21.5%
Oc1cccc(-c2cc(-c3ccccc3)c3cc(Br)ccc3n2)c1	11.2%
